Key:
[1] = biological target: T1, 3',5'-cyclic-AMP phosphodiesterase 4B (Homo sapiens, UniProt Q07343); assay: Inhibition of recombinant His-tagged PDE4B (unknown origin) expressed in Sf9 cells using cAMP as substrate at 30 uM incubated for 15 mins prior to substrate addition measured after 1 hr by luminescence-based assay
Outline: (§1)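 His-tagged PDE4B made in baculovirus-infected Sf9 cells (lysed 48 h post-infection) and purified on Ni-NTA with imidazole elution. Enzyme (10 ng) pre-incubated 15 min with compound or DMSO vehicle, then 1 h with cAMP substrate; reaction stopped, detection reagent added for 10 min in dark, luminescence (RLU) read. Percent inhibition calculated from RLU relative to vehicle control.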

[2] = biological target: T1, 3',5'-cyclic-AMP phosphodiesterase 4B; assay: Inhibition of recombinant His-tagged PDE4B (unknown origin) expressed in Sf9 cells using cAMP as substrate incubated for 15 mins prior to substrate addition measured after 1 hr by luminescence-based assay; outline: as §1

T1 sequence (Q07343 whole entry): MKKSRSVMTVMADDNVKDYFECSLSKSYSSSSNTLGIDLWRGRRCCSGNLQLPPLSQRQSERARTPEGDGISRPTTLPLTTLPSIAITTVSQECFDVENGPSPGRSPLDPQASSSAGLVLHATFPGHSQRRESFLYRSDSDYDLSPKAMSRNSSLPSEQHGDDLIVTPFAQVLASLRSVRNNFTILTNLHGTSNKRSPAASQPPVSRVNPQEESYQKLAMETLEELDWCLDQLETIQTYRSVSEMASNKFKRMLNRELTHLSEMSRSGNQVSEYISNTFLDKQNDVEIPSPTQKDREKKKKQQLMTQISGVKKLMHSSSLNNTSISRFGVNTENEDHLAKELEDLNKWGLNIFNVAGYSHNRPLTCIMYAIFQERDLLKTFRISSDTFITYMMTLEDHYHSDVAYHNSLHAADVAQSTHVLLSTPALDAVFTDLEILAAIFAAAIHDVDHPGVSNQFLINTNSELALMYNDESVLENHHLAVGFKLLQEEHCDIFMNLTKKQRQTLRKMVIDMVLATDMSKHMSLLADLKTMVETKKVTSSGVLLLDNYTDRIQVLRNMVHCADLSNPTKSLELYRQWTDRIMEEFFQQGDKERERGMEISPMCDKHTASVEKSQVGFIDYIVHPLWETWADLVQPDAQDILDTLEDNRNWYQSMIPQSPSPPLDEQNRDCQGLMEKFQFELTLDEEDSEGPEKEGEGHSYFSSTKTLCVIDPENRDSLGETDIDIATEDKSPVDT

## CCOC(=O)C1=CN(c2ccccc2OC)C=C(C(=O)OCC)C1c1ccc(Br)cc1
[1]
  inhibition: 78.4%
[2]
  IC50: > 5 µM
  inhibition: Dose-dependent effect

## CCOC(=O)C1=CN(c2ccccc2OC)C=C(C(=O)OCC)C1c1ccccc1
[1]
  inhibition: 29.9%

## CCOC(=O)C1=CN(c2ccccc2OC)C=C(C(=O)OCC)C1c1ccc(F)c(F)c1
[1]
  inhibition: 46%

## CCOC(=O)C1=CN(c2ccc(OC)cc2)C=C(C(=O)OCC)C1c1ccc(F)c(F)c1
[1]
  inhibition: 78.7%

## CCOC(=O)C1=CN(c2ccc(OC)cc2)C=C(C(=O)OCC)C1c1ccc(Br)cc1
[1]
  inhibition: 35.1%

## CCOC(=O)C1=CN(c2ccc(OC)cc2)C=C(C(=O)OCC)C1c1ccccc1
[1]
  inhibition: 39.3%

## CCOC(=O)C1=CN(c2ccc(OC)cc2OC)C=C(C(=O)OCC)C1c1ccc(F)c(F)c1
[1]
  inhibition: 69.2%

## CCOC(=O)C1=CN(c2ccccc2OC)C=C(C(=O)OCC)C1c1cccc(Br)c1
[1]
  inhibition: 37.3%

## CCOC(=O)C1=CN(c2cccc(Cl)c2)C=C(C(=O)OCC)C1c1ccc(F)cc1
[1]
  inhibition: 44.2%

## CCOC(=O)C1=CN(c2ccc(OC)cc2)C=C(C(=O)OCC)C1c1cccc(Br)c1
[1]
  inhibition: 42%

## CCOC(=O)C1=CN(c2ccc(OC)cc2)C=C(C(=O)OCC)C1c1ccc(F)cc1
[1]
  inhibition: 40.2%

## CCOC(=O)C1=CN(c2ccccc2OC)C=C(C(=O)OCC)C1c1ccc(OC)cc1
[1]
  inhibition: 59.2%

## CCOC(=O)C1=CN(c2ccccc2OC)C=C(C(=O)OCC)C1c1cccc(Cl)c1
[1]
  inhibition: 30.4%

## CCOC(=O)C1=CN(c2ccccc2OC)C=C(C(=O)OCC)C1c1ccc(F)cc1
[1]
  inhibition: 33.4%
